# Assay results reported in PubChem BioAssay.
# Active and inactive are the calls of the source.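 Rule for the calls, unless noted: active = viability at or under a set limit in both replicates, limit being median viability minus 3 SD (cut at about 48% in these data, passing the limit was not always enough); inconclusive = at or under the limit in just one replicate; inactive = at or above the limit in both replicates.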
# What was measured:
# [1] = Her2 expression decrease, cell viability multiplex – SKBR3 breast tumor cells, AlphaScreen, ATP viability, primary screen (AID 461;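 active = Her2 level under about 52% in both replicate screens, with viability over 70% of control, limit read from the data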;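 for Her2 level: lower value means less Her2 protein in the cells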;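 for viability: percent of carrier control wells set as 100% viability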); details: SKBR3 Her2 protein level, 18-24 h, measured here: SKBR3 viability, ATP luminescence, at 10 µM
# [2] = molecular target: Receptor tyrosine-protein kinase erbB-2 (Homo sapiens) (UniProt P04626); test: as above; details: 18-24 h, at 10 µM, stronger effect = lower value
# Chain of Receptor tyrosine-protein kinase erbB-2 (Homo sapiens) (P04626 whole entry, looked up): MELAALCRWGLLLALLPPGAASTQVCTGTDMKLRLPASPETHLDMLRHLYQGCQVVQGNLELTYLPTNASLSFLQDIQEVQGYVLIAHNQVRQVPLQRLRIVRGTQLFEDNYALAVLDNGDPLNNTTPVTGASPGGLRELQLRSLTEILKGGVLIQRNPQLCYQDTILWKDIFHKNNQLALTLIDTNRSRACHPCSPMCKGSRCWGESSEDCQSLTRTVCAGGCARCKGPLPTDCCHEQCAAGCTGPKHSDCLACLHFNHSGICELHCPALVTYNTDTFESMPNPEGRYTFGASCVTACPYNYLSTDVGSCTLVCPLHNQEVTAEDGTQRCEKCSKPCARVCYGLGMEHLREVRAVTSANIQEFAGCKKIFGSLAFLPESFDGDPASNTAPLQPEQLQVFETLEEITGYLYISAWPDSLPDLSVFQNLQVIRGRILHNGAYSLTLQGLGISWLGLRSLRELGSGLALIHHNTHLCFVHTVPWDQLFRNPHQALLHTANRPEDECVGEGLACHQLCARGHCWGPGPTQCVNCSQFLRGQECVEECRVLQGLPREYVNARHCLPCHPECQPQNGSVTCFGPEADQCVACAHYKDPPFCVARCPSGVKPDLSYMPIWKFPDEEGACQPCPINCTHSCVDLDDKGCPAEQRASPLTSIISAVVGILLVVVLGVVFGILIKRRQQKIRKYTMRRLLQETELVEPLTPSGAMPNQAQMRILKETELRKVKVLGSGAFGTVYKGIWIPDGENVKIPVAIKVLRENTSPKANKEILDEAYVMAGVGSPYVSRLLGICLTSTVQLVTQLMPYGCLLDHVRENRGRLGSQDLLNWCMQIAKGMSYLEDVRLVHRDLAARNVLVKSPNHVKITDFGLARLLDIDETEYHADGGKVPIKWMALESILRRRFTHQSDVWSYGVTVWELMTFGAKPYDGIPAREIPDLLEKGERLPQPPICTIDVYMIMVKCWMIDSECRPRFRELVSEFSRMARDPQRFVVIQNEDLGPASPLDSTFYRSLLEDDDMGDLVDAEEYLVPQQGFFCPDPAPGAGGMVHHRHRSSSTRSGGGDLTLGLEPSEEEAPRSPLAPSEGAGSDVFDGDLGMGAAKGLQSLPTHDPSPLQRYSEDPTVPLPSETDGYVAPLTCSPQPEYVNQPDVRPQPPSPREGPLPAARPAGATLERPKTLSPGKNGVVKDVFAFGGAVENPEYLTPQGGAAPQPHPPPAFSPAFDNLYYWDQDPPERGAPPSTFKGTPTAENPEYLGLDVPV
# [3] = reduced viability of SK-BR-3 breast cancer cells – cell-based, 24 h, human, pilot screen (AID 572;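 active = viability at or below 10% of carrier control in both of two separate runs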;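 note: compound exposure lasted between 18 and 24 h rather than exactly 24 h; 100% = carrier-treated control wells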); details: SK-BR-3 viability, CellTiter-Glo luminescence, at 10 µM, stronger effect = lower value
# [4] = HUVEC growth inhibition – cell-based, human, primary screen (AID 575;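 active = viability at or below 30% in both replicate assays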;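 note: 100% = median of untreated cell wells with 0.1% DMSO on each plate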); details: HUVEC proliferation, CellTiter-Glo luminescence, 72 h; at 10 µM; stronger effect = lower value
# In short: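 Timing: 72 h treatment at 37 °C; material: HUVEC primary cells; technique: CellTiter-Glo luminescence measuring cellular ATP; controls: vehicle and MePR control wells; measure: percent of median DMSO-control luminescence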
# [5] = H69AR cell proliferation blockers – human, duplicate replicates, primary screen (AID 580); details: H69AR lung tumor cells viability, ATP luminescence, 72 h; at 10 µM; stronger effect = lower value;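 note: 100% = mean luminescence of untreated wells and 0% = no signal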
# [6] = MRP1 drug-resistance reversers in H69AR cells – cell-based, doxorubicin co-treatment, pilot screen (AID 601;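 active = viability loss from added drug above about 55%, and viability with drug at most 40%, in both replicates, limit read from the data, passing the limit was not always enough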); details: CellTiter-Glo, 72 h, at 10 µM; for differential viability (reversal): stronger effect = higher value
# [7] = yeast transport mutant growth inhibition pilot in 384-well plates, post-Golgi transport modulator project (AID 636; in the data active = inhibition above about 31%); details: absorbance 615 nm, about 18 h, stronger effect = higher value
# [8] = growth suppression of yeast trafficking mutant, preliminary HTS, modulators of trafficking downstream of Golgi apparatus project, 1536-format plate, OD 615 nm (AID 637; in the data active = inhibition above about 30%); details: yeast transport mutant growth, absorbance 615 nm, 18 h; stronger effect = higher value
# [9] = H69AR cells + 2 uM doxorubicin, measured here: viability with 2 uM doxorubicin, stronger effect = lower value
# [10] = H69AR cells, compound alone cytotoxicity
Compound,viability [1] [%],Her2 level [2],viability [3],viability [4],viability [5],differential viability (reversal) ([6]; H69AR cells + 2 uM doxorubicin),"viability [6, 9] [%]","viability [6, 10] [%]",inhibition [7],inhibition [8]
S=C(c1cccs1)N1CCCC1,90.5,110% (inactive),90.5% (inactive),96.7% (inactive),100% (inactive),11.2% (inactive),89.3,100,0.52% (inactive),-8.52% (inactive)
CC1=C(C(=O)NCc2ccccc2)C(c2ccccc2OCC(N)=O)NC(=O)N1 (stereo not given),93.5,77% (inactive),93.5% (inactive),89.1% (inactive),109% (inactive),15.9% (inactive),92.9,109,-4.13% (inactive),1.43% (inactive)
CCCCc1c(O)nc(SCC(=O)c2ccccc2)[nH]c1=O,105,102% (inactive),105% (inactive),89% (inactive),104% (inactive),21.1% (inactive),83,104,-4.87% (inactive),11.8% (inactive)
Cc1nc2ccccc2n1CCC(=O)Nc1cccc(F)c1,88,90% (inactive),88% (inactive),93.6% (inactive),79.9% (inactive),-10.1% (inactive),90,79.9,0.38% (inactive),-5.33% (inactive)
Cc1ccccc1N(CC(=O)NCC1CCCO1)C(=O)C1(C)CC(=O)N=C2C=CC=CN21 (stereo not given),96,96.5% (inactive),96% (inactive),104% (inactive),98.7% (inactive),-1.7% (inactive),100,98.7,-1.05% (inactive),-10.5% (inactive)
COCCn1c(SCC(=O)Nc2nnc(C)s2)nnc1-c1ccncc1,110,94% (inactive),110% (inactive),101% (inactive),97.9% (inactive),11.8% (inactive),86.1,97.9,-5.95% (inactive),7.83% (inactive)
CC(=O)NC(Cc1c[nH]c2ccccc12)C(=O)OCC(=O)Nc1cc(C)on1 (stereo not given),91.5,117% (inactive),91.5% (inactive),101% (inactive),97% (inactive),11% (inactive),86,97,3.46% (inactive),-7.83% (inactive)
Cc1cnc(C(=O)OCC(=O)Nc2ccc(Oc3ccccc3)cc2)cn1,77,102% (inactive),77% (inactive),91.5% (inactive),91.9% (inactive),9.6% (inactive),82.3,91.9,5.51% (inactive),-21.7% (inactive)
CCC(=O)Nc1c2c(nn1-c1ccccc1C)CSC2,86.5,89.5% (inactive),86.5% (inactive),104% (inactive),102% (inactive),12.8% (inactive),89.4,102,-4.42% (inactive),-3.65% (inactive)
Cc1ccc(C2c3sc(=O)[nH]c3SC3C(=O)NC(=O)C32)cc1 (stereo not given),94,87% (inactive),94% (inactive),111% (inactive),105% (inactive),6.17% (inactive),99.2,105,-5.62% (inactive),-4.29% (inactive)
O=C(Nc1ccccn1)NC(C(F)(F)F)C(F)(F)F,98.5,102% (inactive),98.5% (inactive),100% (inactive),92.9% (inactive),2.58% (inactive),90.3,92.9,-1.07% (inactive),1.15% (inactive)
COC(=O)Cn1cnc2c(nnn2-c2ccc(C)cc2)c1=O,86,108% (inactive),86% (inactive),112% (inactive),94.7% (inactive),7% (inactive),87.7,94.7,-6.62% (inactive),-2.17% (inactive)
Cc1cc(OCC(O)CN2CCN(CCO)CC2)ccc1C(C)C (stereo not given),86.5,96% (inactive),86.5% (inactive),101% (inactive),95.3% (inactive),10.5% (inactive),84.8,95.3,-2.21% (inactive),-1.67% (inactive)
O=C(c1cccc(C(=O)N2CCN(c3ccccc3)CC2)c1)N1CCN(c2ccccc2)CC1,95.5,106% (inactive),95.5% (inactive),81.3% (inactive),90.7% (inactive),6.69% (inactive),84,90.7,-2.47% (inactive),-0.33% (inactive)
O=C(C1CCCN(S(=O)(=O)c2cccs2)C1)N1CCc2ccccc2C1 (stereo not given),83,75.5% (inactive),83% (inactive),83.4% (inactive),85.3% (inactive),-6.37% (inactive),91.7,85.3,-4% (inactive),3.28% (inactive)
COc1ccc(-c2cc(C(F)F)n3ncc(C(=O)NCC4CCCO4)c3n2)cc1 (stereo not given),92,89% (inactive),92% (inactive),82.7% (inactive),73.6% (inactive),-3.58% (inactive),77.2,73.6,-0.79% (inactive),4.35% (inactive)

Compound,viability [1] [%],Her2 level [2],viability [3],viability [4],viability [5],differential viability (reversal) ([6]; H69AR cells + 2 uM doxorubicin),"viability [6, 9] [%]","viability [6, 10] [%]",inhibition [7],inhibition [8]
CCN(CC)S(=O)(=O)c1ccc(S(=O)(=O)N(Cc2ccccn2)Cc2ccco2)cc1,94,94.5% (inactive),94% (inactive),90.6% (inactive),91% (inactive),-0.185% (inactive),91.2,91,-2.03% (inactive),3.02% (inactive)
Cn1c(SCc2nnc3n2CCCCC3)nc2ccccc21,103,98.5% (inactive),103% (inactive),98.3% (inactive),98.2% (inactive),4.2% (inactive),94,98.2,-6.67% (inactive),2.54% (inactive)
Cn1c2c(c(=O)n(C)c1=O)CN(CCCN1CCOCC1)CN2,100,86.5% (inactive),100% (inactive),106% (inactive),108% (inactive),7.39% (inactive),101,108,-5.26% (inactive),-5.27% (inactive)
C=CCc1cc(C(=O)N2CCCCC2)ccc1O,104,100% (inactive),104% (inactive),88% (inactive),92.3% (inactive),-15.2% (inactive),108,92.3,-2.5% (inactive),8.2% (inactive)
O=C(Nc1ccc(Cl)cc1C(=O)Nc1ccncc1)c1ccco1,121,48.5% (active),121% (inactive),70.1% (inactive),41.3% (active),-19.2% (inactive),60.5,41.3,-1.84% (inactive),-1.59% (inactive)
Cc1ccc(S(=O)(=O)C2(C(=O)Nc3cccnc3)CC2)cc1,92.5,96% (inactive),92.5% (inactive),91.6% (inactive),98.4% (inactive),3.19% (inactive),95.2,98.4,-1.67% (inactive),-8.67% (inactive)
COc1ccc2c(c1)CCc1c(C(=O)NCc3cccnc3)noc1-2,97.5,95.5% (inactive),97.5% (inactive),102% (inactive),103% (inactive),17.7% (inactive),85.3,103,-1.71% (inactive),0.55% (inactive)
O=C(Nc1ccc(CN2CCCCC2)cc1)c1ccc2c(c1)OCO2,80.5,75% (inactive),80.5% (inactive),98.8% (inactive),91.6% (inactive),11.9% (inactive),79.7,91.6,-2.5% (inactive),-4.44% (inactive)
O=C(CSc1nnnn1Cc1ccccc1)Nc1ccc2c(c1)OCO2,114,108% (inactive),114% (inactive),90.3% (inactive),108% (inactive),18.2% (inactive),89.5,108,-5.54% (inactive),-3.17% (inactive)
CCOC(=O)C(NC(=O)c1ccccc1)(Nc1cc(C)on1)C(F)(F)F (stereo not given),106,90.5% (inactive),106% (inactive),101% (inactive),97.7% (inactive),11.1% (inactive),86.6,97.7,-0.93% (inactive),-1.61% (inactive)
O=C(CSc1nc2[nH]ncc2c(=O)n1-c1ccccc1Br)NCc1ccco1,100,80.5% (inactive),100% (inactive),95% (inactive),82.9% (inactive),5.05% (inactive),77.8,82.9,-4.61% (inactive),-1.77% (inactive)
CCOc1ccc(C(=O)N2CCC(C(=O)c3ccc4c(c3)OCCO4)CC2)cc1,84.5,79.5% (inactive),84.5% (inactive),77.8% (inactive),86.3% (inactive),0.19% (inactive),86.1,86.3,-4.61% (inactive),-6.91% (inactive)
CCS(=O)(=O)N1CCCC(C(=O)NCc2cccc(OC)c2)C1 (stereo not given),106,108% (inactive),106% (inactive),98.1% (inactive),96.6% (inactive),-4.98% (inactive),102,96.6,-5.2% (inactive),5.41% (inactive)
CN1CCN(CC(=O)Nc2ccc(Cl)cc2Cl)CC1,85.5,95% (inactive),85.5% (inactive),91.6% (inactive),93.8% (inactive),3.29% (inactive),90.5,93.8,-3.29% (inactive),2.74% (inactive)
Cc1ccc(CNC(=O)COC(=O)c2c(C)noc2C)cc1,99,121% (inactive),99% (inactive),97.4% (inactive),92.8% (inactive),7.25% (inactive),85.6,92.8,-4.03% (inactive),-14.2% (inactive)
c1ccc(Cc2nnc3n2CCCCC3)cc1,99,90% (inactive),99% (inactive),93.9% (inactive),99.2% (inactive),1.42% (inactive),97.7,99.2,-7.2% (inactive),0.82% (inactive)
